These results are taken from ChEMBL document CHEMBL4316612, “Synthesis of novel dihydrotriazine derivatives bearing 1,3-diaryl pyrazole moieties as potential antibacterial agents” (Bioorg Med Chem Lett, 2019).

The structures appear in SMILES notation. ≈ marks a conversion by molar mass, not a printed value.

The subject of assay [1] is Staphylococcus aureus. As to the kind of experiment: Antibacterial activity against quinolone-resistant Staphylococcus aureus CCARM 3519 after 24 hrs by microtiter ELISA. Type of assay: functional. Particulars: CCARM 3519, 24 h. In short, it runs like this:
(§1)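 Broth microdilution MIC. Bacteria grown to mid-log phase in Mueller-Hinton broth, diluted 1000-fold, and inoculated at 10^5 CFU/mL. Compounds in DMSO (final ≤0.05%) were given as two-fold serial dilutions, final 64-0.25 µg/mL. Plates were incubated 24 h at 37 °C and growth read at 650 nm. MIC is the lowest concentration giving complete growth inhibition. Three independent experiments; oxacillin and norfloxacin served as positive controls.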
(In general: ELISA stands for enzyme-linked immunosorbent assay.)

Assay [2] concerns Staphylococcus aureus. Nature of the assay: Antibacterial activity against Staphylococcus aureus RN4220 after 24 hrs by microtiter ELISA. Type of assay: functional. The note with it: RN4220, 24 h. In a few lines:
as §1

The test system of the next assay is L02. Nature of the assay: Cytotoxicity against human L02 cells assessed as inhibition of cell growth measured after 24 hrs by MTT assay. Type of assay: cell-based. Particulars: L02, 24 h. In a few lines: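 L02 normal human liver cells seeded at 1.8 × 10^4 cells/well in DMEM with 10% FBS and antimycotic. Exposed 24 h at 37 °C, 5% CO2 to 200-1.625 µM, compounds in 10% DMSO. MTT (2.5 mg/mL) added for 4 h, formazan dissolved in DMSO, OD at 570 nm. Untreated cells as negative control; IC50 = 50% growth inhibition; triplicate.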
For orientation: Tetrazolium assays rely on reduction of a dye to a coloured formazan, in cell work by metabolically active cells.

The target in assay [3] is Dihydrofolate reductase (Homo sapiens) (UniProt P00374). Nature of the assay: Inhibition of human DHFR at 10 umol/L measured after 1.5 hrs by ELISA relative to control.
Dihydrofolate reductase (Homo sapiens), sequence (P00374 whole entry, looked up): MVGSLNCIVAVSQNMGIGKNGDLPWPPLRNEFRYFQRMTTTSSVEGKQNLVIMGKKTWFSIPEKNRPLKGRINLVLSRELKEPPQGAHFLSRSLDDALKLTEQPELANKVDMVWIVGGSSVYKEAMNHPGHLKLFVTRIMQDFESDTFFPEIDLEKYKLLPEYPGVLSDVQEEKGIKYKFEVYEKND
A further assay concerns Candida albicans. Nature of the assay: Antifungal activity against Candida albicans 7535 after 24 hrs by microtiter ELISA. In kind it is functional. Particulars: Candida albicans, 7535, 24 h. In short, it runs like this:
(§2)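 Two-fold serial broth dilution in Mueller-Hinton broth, final 64-0.25 µg/mL; compounds in DMSO (final ≤0.05%). Mid-log cultures diluted 1000-fold, inoculum 10^5 CFU/mL; oxacillin and norfloxacin as positive controls. After 24 h at 37 °C, growth read at 650 nm on a microtiter ELISA reader; MIC = lowest level giving complete growth inhibition. Run three times.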

The subject of assay [4] is Staphylococcus aureus. As to the kind of experiment: Antibacterial activity against quinolone-resistant Staphylococcus aureus CCARM 3505 after 24 hrs by microtiter ELISA. Type of assay: functional. Particulars: CCARM 3505, 24 h. In short, it runs like this: as §1
Assay [5] concerns Staphylococcus aureus. Nature of the assay: Antibacterial activity against methicillin-resistant Staphylococcus aureus CCARM 3506 after 24 hrs by microtiter ELISA. Type of assay: functional. The note with it: CCARM 3506, 24 h. In short, it runs like this: as §1
Assay [6] deals with Staphylococcus aureus. Nature of the assay: Antibacterial activity against methicillin-resistant Staphylococcus aureus CCARM 3167 after 24 hrs by microtiter ELISA. Type of assay: functional. Particulars: CCARM 3167, 24 h. In short, it runs like this:
as §1

Another assay relates to Streptococcus mutans. As to the kind of experiment: Antibacterial activity against Streptococcus mutans 3289 after 24 hrs by microtiter ELISA. Type of assay: functional. The note with it: Streptococcus mutans, 3289, 24 h. In a few lines:
as §2

The next assay deals with Escherichia coli. As to the kind of experiment: Antibacterial activity against Escherichia coli KCTC 1924 after 24 hrs by microtiter ELISA. In kind it is functional. Particulars: KCTC 1924, 24 h. In a few lines: as §2
The test system of assay [7] is Staphylococcus aureus. Nature of the assay: Antibacterial activity against Staphylococcus aureus by serial dilution method. In kind it is functional. In short, it runs like this: as §2
Assay [8] has as its system Staphylococcus aureus. Nature of the assay: Antibacterial activity against quinolone-resistant Staphylococcus aureus CCARM 3505 by serial dilution method. Type of assay: functional. In short, it runs like this:
as §1

For assay [9], the system named is Staphylococcus aureus. As to the kind of experiment: Antibacterial activity against Staphylococcus aureus RN4220 by serial dilution method. Type of assay: functional. In a few lines: as §1

One may read the MIC as the lowest concentration that inhibits growth of the organism. A high value points to weaker potency. A word on the IC50: it is the concentration needed to halve the response being measured. The inhibition is the change of the read-out against control, counted positive when it falls. Low values mean little suppression, high ones strong suppression. In the case of `NC1=NC(c2cn(-c3ccc([N+](=O)[O-])cc3)nc2-c2ccc(Cl)cc2Cl)N=C(NCCc2ccccc2)N1` (stereo not given), the MIC in the assay on Staphylococcus aureus [1], against Staphylococcus aureus [2], against Candida albicans, with Staphylococcus aureus [4], in the assay on Staphylococcus aureus [5] and in the assay with Staphylococcus aureus [6] was 1 µg/mL (≈ 1.82 µM) each time. Moreover, the MIC in the assay on Streptococcus mutans and against Escherichia coli was 1 µg/mL (≈ 1.82 µM) each time. The IC50 in the assay with L02 is 50.5 µM. This compound also showed an inhibition in assay [3] of 92%.

On to `O=C(O)CN1C(=O)/C(=C/c2cn(-c3ccc([N+](=O)[O-])cc3[N+](=O)[O-])nc2-c2ccc(Cl)cc2Cl)SC1=S`, for which the lowest concentration to inhibit growth in the assay on Staphylococcus aureus [7] (MIC) was 16 µg/mL (≈ 27.6 µM).

With `CN(C)C1=NC(c2cn(-c3ccc([N+](=O)[O-])cc3)nc2-c2ccc(Cl)cc2Cl)N=C(N)N1` (stereo not given), the MIC worked out at 2 µg/mL (≈ 4.23 µM) with Staphylococcus aureus [1]; 2 µg/mL (≈ 4.23 µM) in the assay on Staphylococcus aureus [2]; 4 µg/mL (≈ 8.45 µM) against Candida albicans; 4 µg/mL (≈ 8.45 µM) in the assay with Staphylococcus aureus [4]; 2 µg/mL (≈ 4.23 µM) against Staphylococcus aureus [5]; 2 µg/mL (≈ 4.23 µM) against Staphylococcus aureus [6]. For the same compound, the values for the minimum inhibitory concentration (MIC) in the assay on Streptococcus mutans and in the assay on Escherichia coli were 4 µg/mL (≈ 8.45 µM) and 2 µg/mL (≈ 4.23 µM), respectively. The half-inhibitory concentration (IC50) in the assay on L02 was greater than 100 µM.

For `NC1=NC(c2cn(-c3ccc([N+](=O)[O-])cc3)nc2-c2ccc(Cl)cc2Cl)N=C(N2CCOCC2)N1` (stereo not given), the MIC with Staphylococcus aureus [1] worked out at 4 µg/mL (≈ 7.76 µM); against Staphylococcus aureus [2] it was 2 µg/mL (≈ 3.88 µM); against Candida albicans it was 4 µg/mL (≈ 7.76 µM); against Staphylococcus aureus [4], 4 µg/mL (≈ 7.76 µM); with Staphylococcus aureus [5] it was 2 µg/mL (≈ 3.88 µM); with Staphylococcus aureus [6] it was 2 µg/mL (≈ 3.88 µM). Besides, the minimum inhibitory concentration (MIC) in the assay with Streptococcus mutans amounted to 8 µg/mL (≈ 15.5 µM); with Escherichia coli, 4 µg/mL (≈ 7.76 µM). Besides, the concentration for half-maximal inhibition (IC50) in the assay on L02 is greater than 100 µM.

Consider `NC1=NC(c2ccc3cc(OCc4ccc(Cl)cc4Cl)ccc3c2)N=C(N2CCOCC2)N1` (stereo not given), for which the MIC in the assay with Staphylococcus aureus [8] and against Staphylococcus aureus [9] was 1 µg/mL (≈ 2.06 µM) each time.

Regarding `CN(C)C1=NC(c2cn(-c3ccc([N+](=O)[O-])cc3[N+](=O)[O-])nc2-c2ccc(Cl)cc2Cl)N=C(N)N1` (stereo not given), the minimum inhibitory concentration (MIC) with Staphylococcus aureus [1] is 16 µg/mL (≈ 30.9 µM); against Staphylococcus aureus [2], 8 µg/mL (≈ 15.4 µM); with Candida albicans it was 8 µg/mL (≈ 15.4 µM); against Staphylococcus aureus [4] it was 8 µg/mL (≈ 15.4 µM); with Staphylococcus aureus [5], 4 µg/mL (≈ 7.72 µM); in the assay on Staphylococcus aureus [6], 4 µg/mL (≈ 7.72 µM). Further, the MIC in the assay with Streptococcus mutans and against Escherichia coli was 8 µg/mL (≈ 15.4 µM) each time. Further, the IC50 with L02 is greater than 100 µM.

Regarding `CN(C)C1=NC(c2cn(-c3ccc([N+](=O)[O-])cc3[N+](=O)[O-])nc2-c2ccccc2[N+](=O)[O-])N=C(N)N1` (stereo not given), the MIC against Staphylococcus aureus [1], against Staphylococcus aureus [2], in the assay on Candida albicans, in the assay on Staphylococcus aureus [4], against Staphylococcus aureus [5] and in the assay on Staphylococcus aureus [6] was greater than 64 µg/mL each time. The minimum inhibitory concentration (MIC) in the assay with Streptococcus mutans and in the assay on Escherichia coli was greater than 64 µg/mL each time.

With `CN(C)C1=NC(c2cn(-c3ccc([N+](=O)[O-])cc3[N+](=O)[O-])nc2-c2ccccc2Br)N=C(N)N1` (stereo not given), the minimal inhibitory concentration (MIC) against Staphylococcus aureus [1] is 64 µg/mL (≈ 121 µM); in the assay on Staphylococcus aureus [2], 32 µg/mL (≈ 60.6 µM); in the assay on Candida albicans, 64 µg/mL (≈ 121 µM); against Staphylococcus aureus [4], 32 µg/mL (≈ 60.6 µM); in the assay with Staphylococcus aureus [5], 32 µg/mL (≈ 60.6 µM); with Staphylococcus aureus [6] it was 32 µg/mL (≈ 60.6 µM). Moreover, the MIC with Streptococcus mutans and with Escherichia coli was 32 µg/mL (≈ 60.6 µM) each time.

For the compound `CN(C)C1=NC(c2cn(-c3ccc([N+](=O)[O-])cc3[N+](=O)[O-])nc2-c2cccc(Cl)c2)N=C(N)N1` (stereo not given), the minimal inhibitory concentration (MIC) against Staphylococcus aureus [1] is 16 µg/mL (≈ 33.1 µM); with Staphylococcus aureus [2] it was 4 µg/mL (≈ 8.27 µM); against Candida albicans, 8 µg/mL (≈ 16.5 µM); against Staphylococcus aureus [4] it was 4 µg/mL (≈ 8.27 µM); with Staphylococcus aureus [5] it was 4 µg/mL (≈ 8.27 µM); in the assay with Staphylococcus aureus [6], 4 µg/mL (≈ 8.27 µM). The MIC in the assay with Streptococcus mutans and against Escherichia coli was 8 µg/mL (≈ 16.5 µM) throughout.

In the case of `CN(C)C1=NC(c2cn(-c3ccc([N+](=O)[O-])cc3[N+](=O)[O-])nc2-c2ccccc2F)N=C(N)N1` (stereo not given), the MIC in the assay with Staphylococcus aureus [1] came out at 64 µg/mL (≈ 137 µM); against Staphylococcus aureus [2], 64 µg/mL (≈ 137 µM); in the assay on Candida albicans, 32 µg/mL (≈ 68.5 µM); in the assay on Staphylococcus aureus [4], 64 µg/mL (≈ 137 µM); against Staphylococcus aureus [5], 32 µg/mL (≈ 68.5 µM); in the assay on Staphylococcus aureus [6] it was 64 µg/mL (≈ 137 µM). Also, the minimal inhibitory concentration (MIC) against Streptococcus mutans was 64 µg/mL (≈ 137 µM); in the assay with Escherichia coli, 32 µg/mL (≈ 68.5 µM).

As to `CN(C)C1=NC(c2cn(-c3ccccc3)nc2-c2cccc(Cl)c2)N=C(N)N1` (stereo not given), the minimum inhibitory concentration (MIC) was determined as 32 µg/mL (≈ 81.2 µM) in the assay with Staphylococcus aureus [1]; 4 µg/mL (≈ 10.2 µM) against Staphylococcus aureus [2]; 8 µg/mL (≈ 20.3 µM) against Candida albicans; 32 µg/mL (≈ 81.2 µM) against Staphylococcus aureus [4]; 16 µg/mL (≈ 40.6 µM) against Staphylococcus aureus [5]; 16 µg/mL (≈ 40.6 µM) in the assay with Staphylococcus aureus [6]. Further, the minimum inhibitory concentration (MIC) against Streptococcus mutans was found to be 16 µg/mL (≈ 40.6 µM); with Escherichia coli, 8 µg/mL (≈ 20.3 µM).
